# Only some compounds are listed: those with a hit (about 0.79% of all), similar ones and a draw of the others.
# bIAP inh = blocks bovine intestinal alkaline phosphatase activity; purified bovine IAP, CDP-star luminescence, 30 min; inhibition, % at 20 µM; 190,000 tested, under 10 active;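 active = over 50% inhibition of intestinal alkaline phosphatase at 20 µM in the single-dose screen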
#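 test system = bovine IAP enzyme | medium = DEA buffer 100 mM, pH 9.8, with MgCl2 1.0 mM, ZnCl2 0.02 mM | detection = luminescence | dosing = single compound dose of 20 µM, 2% DMSO final | incubation = 30 min reaction at room temperature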
# mIAP act = increases mouse intestinal alkaline phosphatase activity | muIAP, CDP-Star luminescence, 30 min; hits give high values; 1 = vehicle-only enzyme signal, 0 = enzyme-free wells | activation factor at 10 µM | actives 0.24% (n = 330,000) | AID 2805;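 active = activation factor of at least 2 at 20 µM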
#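 System: Mouse IAP enzyme | Also added: CDP-Star substrate | Dosing: Compounds dispensed in DMSO | Schedule: 30 min enzyme-substrate-compound incubation at room temperature | Technique: Chemiluminescence readout | Control set: DMSO-only wells and no-enzyme negative control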
# hIAP inh = human IAP inhibition. P09923. purified IAP, CDP-Star luminescence, 30 min. inhibition, % at 10 µM. actives 0.12% (n = 330,000);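 active = inhibition reaching a set limit with compound at 10 µM in the primary screen, cut at about 35% in these data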;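 note: plate controls were DMSO wells with enzyme for no effect and no-enzyme buffer wells for full effect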
# Target sequence (P09923 whole entry, looked up): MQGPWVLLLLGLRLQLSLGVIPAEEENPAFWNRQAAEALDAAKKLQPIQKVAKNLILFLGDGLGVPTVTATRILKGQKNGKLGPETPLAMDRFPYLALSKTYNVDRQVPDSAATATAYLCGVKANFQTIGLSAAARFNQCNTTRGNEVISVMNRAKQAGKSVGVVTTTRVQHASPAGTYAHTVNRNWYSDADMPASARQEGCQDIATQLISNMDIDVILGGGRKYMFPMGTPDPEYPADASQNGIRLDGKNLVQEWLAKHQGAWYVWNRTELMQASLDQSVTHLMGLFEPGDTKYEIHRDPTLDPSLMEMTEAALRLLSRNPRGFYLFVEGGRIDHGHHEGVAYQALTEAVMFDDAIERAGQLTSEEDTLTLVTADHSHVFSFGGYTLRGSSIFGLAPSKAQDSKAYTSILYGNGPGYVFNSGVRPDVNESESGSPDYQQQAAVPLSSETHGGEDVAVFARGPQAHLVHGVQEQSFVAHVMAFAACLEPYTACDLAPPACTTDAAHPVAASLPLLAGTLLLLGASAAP
# bIAP act = increases bovine intestinal alkaline phosphatase activity; purified bovine IAP, CDP-star luminescence, 30 min; hits give high values; fold of DMSO-control signal, blank-subtracted; activation factor at 20 µM; actives 0.17% (n = 200,000);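 active = activation factor of 2 or more at 20 µM, a signal rise over negative controls twice the positive control's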
# hIAP act = increases human intestinal alkaline phosphatase activity; P09923; purified human IAP, CDP-Star luminescence, 30 min; hits give high values; 1 = vehicle-only enzyme, 0 = enzyme-free background; activation factor at 10 µM; actives 0.16% (n = 330,000);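 active = activation factor of the enzyme at least 2-fold when tested at 20 µM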
# mIAP block = mouse IAP inhibition; purified mouse IAP, CDP-Star luminescence, 30 min; inhibition, % at 10 µM; actives 0.2% (n = 330,000);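 active = inhibition of at least 40% at 10 µM in the primary screen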;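 note: plate controls were DMSO with enzyme for no effect and no enzyme wells for full effect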
# hIAP act conf = human IAP activation confirmation | activation (%Activity, negative = activation), % at 8.3 µM | actives 10% (n = 880) | purified IAP, CDP-Star luminescence, 30 min; hits give low values | shares compounds with hIAP act;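 active = at least twofold enzyme activation in any of six single-dose repeats, which the averaged readout prints as negative percent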
# mIAP inh conf = mouse IAP inhibition confirmation | shares compounds with mIAP block | purified mouse IAP, CDP-Star luminescence, 30 min | inhibition, % at 10 µM | actives 4.7% (n = 11,000) | AID 434971;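 active = inhibition of at least 40% at 10 µM in either of the two replicates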;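 note: plate controls were DMSO wells with enzyme for no effect and buffer wells lacking enzyme for full effect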
# Active calls of the source: *; i = inactive; nt = no result shown.
SMILES,bIAP inh,mIAP act,hIAP inh,bIAP act,hIAP act,mIAP block,mIAP inh conf,others
O=c1[nH]c(=O)n(Cc2ccco2)c(O)c1C=NCc1cccs1,13,0.9,2,0.9,0.98,10,nt,
O=[N+]([O-])c1cc(S(=O)(=O)c2ccc(O)c([N+](=O)[O-])c2)ccc1O,29,0.37,0,0.7,1,63*,53*,
COc1ccc(C(=O)C2CN(C)CC2c2ccc(Cl)cc2)cc1 (stereo not given),4,1.1,-2,1,1,-6,nt,
O=C1NC(=O)N(Cc2ccccc2)C(=O)/C1=C/C=C/c1ccco1,nt,0.43,1,nt,0.99,57*,66*,
NC1=NC(c2cccnc2)n2c(nc3ccccc32)N1 (stereo not given),nt,1,19,nt,0.81,-3,nt,
O=C1NC(=O)N(Cc2ccco2)C(=O)/C1=C/C=C/c1ccco1,nt,0.28,4,nt,0.96,72*,75*,
C=CC[N+]1(C)C2CCC1CC(O)C2 (stereo not given),0,0.95,4,1,0.96,5,nt,
CCS(=O)(=O)NC(C)c1nnc2n1-c1ccc(Br)cc1C(c1ccccc1Cl)=NC2 (stereo not given),nt,0.98,12,nt,0.88,2,nt,
N#Cc1c(/N=C/c2c(O)n(Cc3ccco3)c(=O)[nH]c2=O)sc2c1CCCC2,0,0.36,9,1,0.91,64*,72*,
C=CCN1C(=O)NC(=O)/C(=C\c2ccc(-c3ccccc3[N+](=O)[O-])o2)C1=O,0,0.89,-7,1,1.1,11,nt,
CC(C)n1c(O)c(C=NCc2ccccc2)c(=O)[nH]c1=S,nt,0.94,-5,nt,1,6,nt,
O=c1[nH]c(=S)n(Cc2ccco2)c(O)c1C=NCc1cccs1,-12,0.39,-6,1.1,1.1,61*,nt,
O=C1NC(=O)N(c2ccccc2)C(=O)/C1=C/C=C/c1ccco1,nt,0.72,0,nt,1,28,nt,
CCOC(=O)N(C)c1ccc(C(O)(C(=O)OC)C(F)(F)F)cc1 (stereo not given),-106,1.1,-9,2.1*,1.1,-5,nt,
O=c1cccc2n1CC1CNC[C@H]2C1,nt,0.96,-2,nt,1,4,nt,
CCN(CC)c1ccc(/C=C2/C(=O)NC(=O)N(Cc3ccco3)C2=O)cc1,20,0.39,-9,0.8,1.1,61*,46*,
Cc1ccc(C(O)(C(=O)NNC(=O)CN2CCN(C)CC2)c2ccc(C)cc2)cc1,10,1.1,-2,0.9,1,-13,nt,
Oc1ccc(C[C@H]2NCCc3cc(O)c(O)cc32)cc1O,nt,0.37,17,nt,0.83,63*,76*,
NNC(=O)c1nc[nH]c1C(=O)Nc1ccc(Cl)cc1C(=O)c1ccccc1,nt,0.9,-30,nt,1.3,10,nt,
Cc1cccc(C(O)(C(=O)NNC(=O)CN2CCN(C)CC2)c2cccc(C)c2)c1,-129,1,-75,2.3*,1.7,0,nt,
O=C1NC(=S)N(c2ccc(F)cc2)C(=O)/C1=C/c1ccco1,nt,0.53,10,nt,0.91,47*,60*,
CCN1C(=O)/C(=C\c2ccc([N+](=O)[O-])s2)C(=O)NC1=S,46,nt,nt,0.5,nt,nt,nt,
Clc1ccc(C(c2ccc(Cl)cc2)n2cc[n+](CC(OCc3ccc(Cl)cc3Cl)c3ccc(Cl)cc3Cl)c2)cc1 (stereo not given),nt,17*,-28,nt,1.3,i,i,
O=c1[nH]c(=O)n(-c2ccc(Br)cc2)c(O)c1C=NC(CO)(CO)CO,nt,1.1,50*,nt,0.5,-6,nt,hIAP act conf=2
C=CCn1c(O)c(C(C)=NCCCn2ccnc2)c(=O)[nH]c1=O,nt,1,1,nt,0.99,-4,nt,
SMILES,bIAP inh,mIAP act,hIAP inh,bIAP act,hIAP act,mIAP block,mIAP inh conf,others
Nc1nonc1C(=O)N/N=C/c1ccc([N+](=O)[O-])o1,4,0.45,-2,1,1,55*,72*,
O=c1[nH]c(=O)n(Cc2ccccc2Cl)c(O)c1/C=C1/C=CC=N1,-13,0.79,-11,1.1,1.1,21,nt,
Cc1cc(Oc2cc(NN3CCCCC3)c([N+](=O)[O-])cc2[N+](=O)[O-])ccc1[N+](=O)[O-],nt,0.84,-11,nt,1.1,16,nt,
CC(C)Cc1nnc(NC(=O)CCC(=O)N2CCC3(CC2)OCCO3)s1,nt,1.1,-133,nt,2.3*,-7,nt,hIAP act conf=-77
O=C1NC(=O)N(c2cccc(Cl)c2)C(=O)/C1=C\c1ccc(Sc2nc3ccccc3[nH]2)o1,0,0.54,-7,1,1.1,46*,50*,
COc1ccccc1-n1c(O)c(/C=C2\C=Nc3ccccc32)c(=O)[nH]c1=O,nt,0.81,-21,nt,1.2,20,nt,
Cc1ccc(CN2C3CCCC2CC(NC(=O)Nc2cccc(F)c2)C3)cc1 (stereo not given),i,11*,-117,6.7*,2.2*,i,-348,hIAP act conf=-4
O=C1NC(=O)N(c2ccc3c(c2)OCO3)C(=O)/C1=C/c1ccc(N2CCCC2)o1,4,0.45,29,1,0.71,56*,nt,
CN(C)c1ccc(/C=C2/C(=O)NC(=O)N(Cc3ccco3)C2=O)cc1,21,0.52,-8,0.8,1.1,48*,48*,
O=c1c2ccccc2nc(Cc2cccc([N+](=O)[O-])c2)n1-c1ccc(O)cc1,nt,0.95,8,nt,0.92,5,nt,

# High-throughput results as filed in PubChem BioAssay.
